Source: ChEMBL document CHEMBL3272036, “Reactions of 2-acyloxyisobutyryl halides with nucleosides. Synthesis and biological evaluation of some 3"-acyl and 3',5'-diacyl derivatives of 1-beta-D-arabinofuranosylcytosine” (J Med Chem, 1976)
Values after ≈ are worked out from the molar mass of the structure shown. Active and inactive are the calls of the source. No cut-off for these calls is given here.

Columns and labels:
L1210 [1] = assay: Antitumor activity against mouse L1210 cells allografted in BDF1 mouse assessed as increase in life span at 200 mg/kg, ip administered as single dose relative to vehicle-treated control; format: functional; settings: route intraperitoneal
Summary of the method: (§1)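 Single intraperitoneal injection given 24 h after the leukemic cells were introduced, at 100, 200, 500 or 1000 mg/kg. Read-out is % increase in life span (ILS), with the count of 30-day survivors per group recorded (group sizes 7–8 mice).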

Vaccinia virus = assay: Antiviral activity against Vaccinia virus IHD infected in African green monkey BGM cells assessed as plaque reduction measured on day 5 by disk diffusion assay; format: functional; settings: Orthopoxvirus vaccinia, 120 h, read-out: ED50 (the source's name)
L1210 [2] = assay: Antitumor activity against mouse L1210 cells allografted in BDF1 mouse assessed as increase in life span at 100 mg/kg, ip administered as single dose relative to vehicle-treated control; format: functional; settings: route intraperitoneal; summary of the method: as §1
L1210 [3] = assay: Antitumor activity against mouse L1210 cells allografted in BDF1 mouse assessed as survival at 50 mg/kg, ip administered as single dose measured on day 30 relative to vehicle-treated control; format: functional, organism-based; design: dose 50 mg/kg
L1210 [4] = assay: Antitumor activity against mouse L1210 cells allografted in BDF1 mouse assessed as survival at 200 mg/kg, ip administered as single dose measured on day 30 relative to vehicle-treated control; format: functional, organism-based; design: dose 200 mg/kg
Summary of the method: (§2)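 Leukemic L1210 cells were introduced into mice. Each compound was then given as a single intraperitoneal injection 24 h later. Activity is expressed as % increase in life span (ILS), with the count of 30-day survivors per group. Doses tested were 100, 200, 500 and 1000 mg/kg.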

Herpesviridae sp. = assay: Antiviral activity against Herpes Simplex virus HF infected in African green monkey BGM cells assessed as plaque reduction measured on day 5 by disk diffusion assay; format: functional; settings: 120 h, read-out: ED50 (the source's name)
HeLa = assay: Cytotoxicity against human HeLa cells after 48 hrs by Coulter counter analysis; format: functional; settings: read-out: ED50 (the source's name)
L1210 [5] = assay: Antitumor activity against mouse L1210 cells allografted in BDF1 mouse assessed as survival at 1000 mg/kg, ip administered as single dose measured on day 30 relative to vehicle-treated control; format: functional, organism-based; design: dose 1000 mg/kg; summary of the method: as §2
L1210 [6] = assay: Antitumor activity against mouse L1210 cells allografted in BDF1 mouse assessed as increase in life span at 1000 mg/kg, ip administered as single dose relative to vehicle-treated control; format: functional; settings: route intraperitoneal; summary of the method: as §1

With `CCCCCC(=O)O[C@H]1[C@H](O)[C@H](n2ccc(N)nc2=O)O[C@@H]1CO` the ILS at 200 mg/kg (L1210 [1]) was 21%, the EC50 (Vaccinia virus) was 0.48 µM and the ILS at 100 mg/kg (L1210 [2]) was 5%. The Activity (L1210 [3]) was “inactive”, the Activity (L1210 [4]) was “inactive” and the EC50 (Herpesviridae sp.) was 1.5 µM. For the same molecule, the EC50 (HeLa) was 0.05 µg/mL (≈ 0.146 µM).

In the case of `CCCCCCCC/C=C\CCCCCCCC(=O)OC[C@H]1O[C@@H](n2ccc(N)nc2=O)[C@@H](O)[C@@H]1OC(=O)CCCCCCC/C=C\CCCCCCCC.Cl`, the ILS at 200 mg/kg (L1210 [1]) is reported as > 190%, the EC50 (Vaccinia virus) is reported as 17.5 µM and the ILS at 100 mg/kg (L1210 [2]) is reported as 70%. For the same molecule, the Activity (L1210 [3]) was “inactive”, the EC50 (Herpesviridae sp.) was > 30 µM and the EC50 (HeLa) was 1.1 µg/mL.

For `CCCCCCCC/C=C/CCCCCCCC(=O)OC[C@H]1O[C@@H](n2ccc(N)nc2=O)[C@@H](O)[C@@H]1OC(=O)CCCCCCC/C=C/CCCCCCCC`, the ILS at 200 mg/kg (L1210 [1]) was > 253%, the EC50 (Vaccinia virus) was > 30 µM and the ILS at 100 mg/kg (L1210 [2]) was 14%. For the same molecule, the Activity (L1210 [3]) was “inactive”, the EC50 (Herpesviridae sp.) was > 30 µM and the EC50 (HeLa) was 2.5 µg/mL (≈ 3.24 µM).

For `CCCCCCCCCCCC(=O)O[C@H]1[C@H](O)[C@H](n2ccc(N)nc2=O)O[C@@H]1CO`, the Activity (L1210 [5]) was “inactive”, the ILS at 200 mg/kg (L1210 [1]) was > 257% and the EC50 (Vaccinia virus) was 0.05 µM. For the same molecule, the ILS at 100 mg/kg (L1210 [2]) was > 258%, the ILS at 1000 mg/kg (L1210 [6]) was -28% and the Activity (L1210 [3]) was “Active”. For the same molecule, the EC50 (Herpesviridae sp.) was 0.25 µM and the EC50 (HeLa) was 0.08 µg/mL (≈ 0.188 µM).
